The values below come from ChEMBL document CHEMBL2010801, “Semisynthesis and antimicrobial activity of novel guttiferone-A derivatives” (Bioorg Med Chem, 2012).

Broadly, the MIC50 is an inhibitory concentration at the 50% level, which refers to growth in some studies and to a panel of isolates in others. The term CC50 denotes the concentration giving 50% cytotoxicity. A higher CC50 goes with lower toxicity to the cells.

One data set relates to Staphylococcus aureus. Put plainly: Antimicrobial activity against Staphylococcus aureus ATCC 6538 after 24 hrs by broth microdilution method. The class given is functional. The conditions noted are these: ATCC 6538, 24 h. Put shortly: (§1)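 Microplate broth microdilution with a serial dilution series of compounds, using chloramphenicol as the antibacterial control. Bacterial plates were incubated at 35 °C for 24 h.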

The subject of data set [1] is Staphylococcus epidermidis. Put plainly: Antimicrobial activity against Staphylococcus epidermidis ATCC 12228 after 24 hrs by broth microdilution method. The class given is functional. An outline of the steps: as §1
For a further data set, the system named is Bacillus cereus. Nature of the data set: Antimicrobial activity against Bacillus cereus ATCC 11778 after 24 hrs by broth microdilution method. The class given is functional. The conditions noted are these: ATCC 11778, 24 h; for MIC: read-out: MIC100. Put shortly:
as §1

Another data set has as its system Pseudomonas aeruginosa. Nature of the data set: Antimicrobial activity against Pseudomonas aeruginosa ATCC 9027 after 24 hrs by broth microdilution method. The class given is functional. Particulars: for MIC50: ATCC 9027, 24 h. Put shortly: as §1
On the technique in general: Broth dilution looks for growth in wells or tubes with falling amounts of substance.

A further data set concerns Salmonella typhimurium. Put plainly: Antimicrobial activity against Salmonella typhimurium ATCC 14028 after 24 hrs by broth microdilution method. The class given is functional. Put shortly:
as §1

A further data set deals with Escherichia coli. Nature of the data set: Antimicrobial activity against Escherichia coli ATCC 25922 after 24 hrs by broth microdilution method. The class given is functional. Put shortly:
as §1

The test system of another data set is Proteus mirabilis. Put plainly: Antimicrobial activity against Proteus mirabilis ATCC 25933 after 24 hrs by broth microdilution method. The class given is functional. Put shortly:
as §1

Another data set relates to Candida albicans. Put plainly: Antifungal activity against Candida albicans ATCC 09548 after 24 hrs by broth microdilution method. The class given is functional. An outline of the steps: (§2)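 Broth microdilution in microplates with a serial dilution series of compounds. Amphotericin B served as the fungicidal control and fluconazole as the fungistatic control. Yeast plates were incubated at 37 °C for 24 h.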

In a further data set the test system is Pichia kudriavzevii. Put plainly: Antifungal activity against Candida krusei ATCC 6258 after 24 hrs by broth microdilution method. The data set is classed as functional. An outline of the steps:
as §2

The subject of the next data set is Candida parapsilosis. Put plainly: Antifungal activity against Candida parapsilosis ATCC 69548 after 24 hrs by broth microdilution method. The class given is functional. Put shortly:
as §2

For the next data set, the system named is Nakaseomyces glabratus. Put plainly: Antifungal activity against Candida glabrata ATCC 90030 after 24 hrs by broth microdilution method. The data set is classed as functional. Put shortly: as §2
In a further data set the test system is Candida tropicalis. Nature of the data set: Antifungal activity against Candida tropicalis ATCC 750 after 24 hrs by broth microdilution method. The class given is functional. An outline of the steps: as §2
The next data set deals with Cryptococcus neoformans. Nature of the data set: Antifungal activity against Cryptococcus neoformans ATCC 90012 after 24 hrs by broth microdilution method. The data set is classed as functional. The conditions noted are these: for MIC: read-out: MIC100. Put shortly:
as §2

A further data set relates to Trichophyton tonsurans. Nature of the data set: Antifungal activity against Trichophyton tonsurans after 48 hrs by broth microdilution method. The class given is functional. Particulars: for MIC: read-out: MIC100. An outline of the steps: (§3)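 Broth microdilution against filamentous fungi with serially diluted compounds. Amphotericin B (fungicidal) and fluconazole (fungistatic) were run as controls. Plates were incubated at 30 °C for 48 h.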

The next data set concerns Nannizzia gypsea. Nature of the data set: Antifungal activity against Microsporum gypseum after 48 hrs by broth microdilution method. The class given is functional. Put shortly:
as §3

The nature of data set [2]: Cytotoxicity against human PBMC after 48 hrs by MTT assay. The data set is classed as cell-based. Particulars: PBMC (peripheral blood mononuclear cells). Put shortly:
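Normal human PBMC from healthy volunteers were isolated by Ficoll-Hypaque density gradient and seeded at 2.4 × 10⁶ cells/mL. Compounds were added at 100 to 0.06 and cells held 48 h at 37 °C, 5% CO₂. MTT was then added for 4 h, formazan dissolved in DMSO and A560 read. Untreated cells were taken as 100% viability. CC50 was obtained by linear regression.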
A general note: Tetrazolium assays rely on reduction of a dye to a coloured formazan, in cell work by metabolically active cells.

[3] abbreviates: ATCC 90012, 24 h, read-out: MIC50.

In brackets after ≈: the same amount, converted by molar mass. Activity calls are given as the source filed them. The calls are words filed in the database; no cut-off is given here. A value given as a limit tells only on which side of the number the result lay.

Turning to `CC(C)=CCC[C@]1(C)[C@@H](CC=C(C)C)C[C@@]2(CC=C(C)C)C(=O)C(C(=O)c3ccc(OC(=O)OC(C)(C)C)c(O)c3)=C(O)[C@]1(CC=C(C)C)C2=O`, the MIC50 in the data set on Staphylococcus aureus amounted to 18 µM (≈ 12.7 µg/mL); against Bacillus cereus, 1800 µM (≈ 1270 µg/mL); in the data set on Pseudomonas aeruginosa, 58.2 µM (≈ 40.9 µg/mL); in the data set with Salmonella typhimurium (Salmonella enterica, ATCC 14028, 24 h, read-out: MIC50) it was 57 µM (≈ 40.1 µg/mL); in the data set with Escherichia coli (ATCC 25922, 24 h) it was 555 µM (≈ 390 µg/mL); in the data set on Pichia kudriavzevii (ATCC 6258, 24 h) it was 56.9 µM (≈ 40 µg/mL). In addition, the MIC50 worked out at 56.9 µM (≈ 40 µg/mL) against Nakaseomyces glabratus (ATCC 90030, 24 h); 555 µM (≈ 390 µg/mL) with Cryptococcus neoformans (setting [3]); 55 µM (≈ 38.7 µg/mL) in the data set with Trichophyton tonsurans. For the same compound, the MIC50 entry (in data set [1]; with Proteus mirabilis; in the data set with Candida albicans; in the data set on Candida tropicalis) was “inactive” in each case. Further, the MIC100 result (in [1]; in the data set on Pseudomonas aeruginosa; in the data set with Salmonella typhimurium (Salmonella enterica subsp. enterica serovar Typhimurium); in the data set with Escherichia coli; with Proteus mirabilis; with Candida albicans) was “inactive” in each case. The MIC100 result in the data set on Candida parapsilosis, in the data set with Nakaseomyces glabratus and in the data set with Candida tropicalis was “inactive” in each case. Moreover, the MIC with Bacillus cereus stood at 28.4 µM (≈ 20 µg/mL); with Cryptococcus neoformans (ATCC 90012, 24 h) it was 1.82 µM (≈ 1.28 µg/mL); in the data set with Trichophyton tonsurans it was 1820 µM (≈ 1280 µg/mL); with Nannizzia gypsea (read-out: MIC100), 28.4 µM (≈ 20 µg/mL). Also, the cytotoxic concentration (CC50) at 48 h in [2] is over 142 µM.

For the compound `O=C(N[C@H](CO)[C@H](O)c1ccc([N+](=O)[O-])cc1)C(Cl)Cl` [CHLORAMPHENICOL], the MIC50 was 6030 µM (≈ 1950 µg/mL) in the data set with Staphylococcus aureus (read-out: MIC50); 4820 µM (≈ 1560 µg/mL) against Bacillus cereus; 48.3 µM (≈ 15.6 µg/mL) with Pseudomonas aeruginosa; 15.1 µM (≈ 4.88 µg/mL) in the data set on Salmonella typhimurium (Salmonella enterica, ATCC 14028, 24 h); 1510 µM (≈ 487 µg/mL) against Escherichia coli (ATCC 25922, 24 h); 24.1 µM (≈ 7.79 µg/mL) against Proteus mirabilis (ATCC 25933, 24 h). Further, the MIC amounted to 12 µM (≈ 3.89 µg/mL) with Staphylococcus aureus (read-out: MIC100); 77.4 µM (≈ 25 µg/mL) in the data set on Bacillus cereus; 6.03 µM (≈ 1.95 µg/mL) in the data set with Salmonella typhimurium (Salmonella enterica, ATCC 14028, 24 h, read-out: MIC100); 12.1 µM (≈ 3.9 µg/mL) in the data set with Escherichia coli (ATCC 25922, 24 h, read-out: MIC100); 48.3 µM (≈ 15.6 µg/mL) with Proteus mirabilis (ATCC 25933, 24 h, read-out: MIC100).

Turning to `OC(Cn1cncn1)(Cn1cncn1)c1ccc(F)cc1F` [FLUCONAZOLE], the MIC100 result with Candida albicans, in the data set on Pichia kudriavzevii, in the data set on Candida parapsilosis and with Nakaseomyces glabratus was “inactive” each time. The MIC50 against Candida tropicalis (ATCC 750, 24 h) turned out to be 3260 µM (≈ 998 µg/mL); in the data set on Cryptococcus neoformans (setting [3]), 6530 µM (≈ 2000 µg/mL).

With `C[C@@H]1[C@H](O)[C@@H](C)/C=C/C=C/C=C/C=C/C=C/C=C/C=C/[C@H](O[C@@H]2O[C@H](C)[C@@H](O)[C@H](N)[C@@H]2O)C[C@@H]2O[C@](O)(C[C@@H](O)C[C@@H](O)[C@H](O)CC[C@@H](O)C[C@@H](O)CC(=O)O[C@H]1C)C[C@H](O)[C@H]2C(=O)O` [AMPHOTERICIN B], the MIC in the data set with Candida albicans (ATCC 09548, 24 h, read-out: MIC100) is 0.54 µM (≈ 0.499 µg/mL); with Pichia kudriavzevii (ATCC 6258, 24 h, read-out: MIC100) it was 1.08 µM (≈ 0.998 µg/mL); in the data set with Candida parapsilosis (Lodderomyces parapsilosis, ATCC 69548, 24 h, read-out: MIC100), 0.54 µM (≈ 0.499 µg/mL); with Nakaseomyces glabratus (ATCC 90030, 24 h, read-out: MIC100) it was 0.54 µM (≈ 0.499 µg/mL); with Candida tropicalis (ATCC 750, 24 h, read-out: MIC100), 1.08 µM (≈ 0.998 µg/mL); with Cryptococcus neoformans (ATCC 90012, 24 h), 1.08 µM (≈ 0.998 µg/mL). Moreover, the MIC in the data set on Trichophyton tonsurans amounted to 540 µM (≈ 499 µg/mL). The MIC50 result with Pichia kudriavzevii, in the data set on Candida parapsilosis, in the data set on Nakaseomyces glabratus, with Candida tropicalis, in the data set with Cryptococcus neoformans and in the data set on Trichophyton tonsurans was “inactive” throughout. Moreover, the MIC50 result in the data set with Nannizzia gypsea is “inactive”.
